Results taken from ChEMBL document CHEMBL1127457, “Nonpeptide renin inhibitors with good intraduodenal bioavailability and efficacy in dog” (J Med Chem, 1994).

Test system: not listed separately
Assay: Partition coefficient (logD6.5)
Details: octanol/water, pH 6.5
CCCC[C@H](O[C@@H](Cc1ccccc1)C(=O)N1CCC(OCOC)CC1)C(=O)N[C@@H](CC1CCCCC1)[C@@H](O)C[C@H](C(=O)NCCCNC(C)=O)C(C)C showed a logD of 4.3.
CCCC[C@H](N[C@@H](Cc1ccccc1)C(=O)N1CCC(OCOC)CC1)C(=O)N[C@@H](CC1CCCCC1)[C@@H](O)C[C@H](C(=O)NCCCN1CCOCC1)C(C)C showed a logD of 3.9.

Test system: not listed separately
Assay: Average peak plasma concentration of compound after 10 mg/kg intraduodenal administration to Ferret
Details: in vivo
Work on CCCC[C@H](N[C@@H](Cc1ccccc1)C(=O)N1CCC(OCOC)CC1)C(=O)N[C@@H](CC1CCCCC1)[C@@H](O)C[C@H](C(=O)NCCCN1CCOCC1)C(C)C yielded a Cmax of 4620 ng/mL.

Test system: not listed separately
Assay: Average area under curve at 10 mg/kg dose after intraduodenal administration to Ferret
Details: in vivo
In the case of CCCC[C@H](N[C@@H](Cc1ccccc1)C(=O)N1CCC(OCOC)CC1)C(=O)N[C@@H](CC1CCCCC1)[C@@H](O)C[C@H](C(=O)NCCCN1CCOCC1)C(C)C, the AUC is reported as 6800 ng·h/mL.

Test system: not listed separately
Assay: Oral bioavailability in dog (salt depleted)
Details: in vivo
In the case of CCCC[C@H](N[C@@H](Cc1ccccc1)C(=O)N1CCC(OCOC)CC1)C(=O)N[C@@H](CC1CCCCC1)[C@@H](O)C[C@H](C(=O)NCCCN1CCOCC1)C(C)C, the bioavailability is reported as 57%.

Target: T1, Renin (Rattus norvegicus, UniProt P08424)
T1 sequence (P08424 whole entry): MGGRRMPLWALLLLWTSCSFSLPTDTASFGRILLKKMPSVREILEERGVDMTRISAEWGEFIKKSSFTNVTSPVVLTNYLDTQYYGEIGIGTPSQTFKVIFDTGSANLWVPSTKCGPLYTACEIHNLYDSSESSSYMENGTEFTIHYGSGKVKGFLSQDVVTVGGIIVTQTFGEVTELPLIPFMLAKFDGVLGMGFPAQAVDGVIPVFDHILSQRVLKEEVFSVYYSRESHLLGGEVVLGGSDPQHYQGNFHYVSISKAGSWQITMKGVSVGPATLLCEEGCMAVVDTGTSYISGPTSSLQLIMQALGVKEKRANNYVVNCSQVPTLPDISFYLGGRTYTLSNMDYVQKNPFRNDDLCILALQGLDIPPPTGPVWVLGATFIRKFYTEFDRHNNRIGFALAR
Assay: Tested in vitro for its ability to inhibit the rat plasma renin
Type: cell-free
Details: not given
How it was run: (§1)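 IC50 against renin in plasma from the named species (dog, ferret, human, rat); single determination in most cases.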
CCCC[C@H](N[C@@H](Cc1ccccc1)C(=O)N1CCC(OCOC)CC1)C(=O)N[C@@H](CC1CCCCC1)[C@@H](O)C[C@H](C(=O)NCCc1ccccn1)C(C)C showed an IC50 of 7000 nM.
CCCC[C@H](N[C@@H](Cc1ccccc1)C(=O)N1CCC(OCOC)CC1)C(=O)N[C@@H](CC1CCCCC1)[C@@H](O)C[C@H](C(=O)NCCCn1ccnc1)C(C)C showed an IC50 of 7300 nM.

Test system: not listed separately
Assay: Oral bioavailability in ferret
Details: in vivo
CCCC[C@H](N[C@@H](Cc1ccccc1)C(=O)N1CCC(OCOC)CC1)C(=O)N[C@@H](CC1CCCCC1)[C@@H](O)C[C@H](C(=O)NCCCN1CCOCC1)C(C)C gave a bioavailability of 75%.

Test system: Canis familiaris
Assay: Mean arterial pressure response following 1 mg/kg intravenous administration to salt depleted dog
Details: in vivo
In the case of CCCC[C@H](N[C@@H](Cc1ccccc1)C(=O)N1CCC(OCOC)CC1)C(=O)N[C@@H](CC1CCCCC1)[C@@H](O)C[C@H](C(=O)NCCCN1CCOCC1)C(C)C, the Arterial pressure is reported as 8356 % mmHg min.

Test system: Canis familiaris
Assay: Mean arterial pressure response following 10 mg/kg intraduodenal administration to salt depleted dog
Details: in vivo, other
For CCCC[C@H](N[C@@H](Cc1ccccc1)C(=O)N1CCC(OCOC)CC1)C(=O)N[C@@H](CC1CCCCC1)[C@@H](O)C[C@H](C(=O)NCCCN1CCOCC1)C(C)C, the Arterial pressure was 10803 % mmHg min.

Test system: not listed separately
Assay: Average peak plasma concentration of compound after 1 mg/kg intravenous administration to rat
Details: plasma
CCCC[C@H](N[C@@H](Cc1ccccc1)C(=O)N1CCC(OCOC)CC1)C(=O)N[C@@H](CC1CCCCC1)[C@@H](O)C[C@H](C(=O)NCC(C)(C)NCCO)C(C)C gave a Cmax of 3480 ng/mL.

Test system: not listed separately
Assay: Average peak plasma concentration of compound after 1 mg/kg intravenous administration to Ferret
Details: in vivo
Compound CCCC[C@H](N[C@@H](Cc1ccccc1)C(=O)N1CCC(OCOC)CC1)C(=O)N[C@@H](CC1CCCCC1)[C@@H](O)C[C@H](C(=O)NCCCN1CCOCC1)C(C)C has a Cmax of 1550 ng/mL.

Species on record: Homo sapiens
Assay: not given
Details: Liver, Microsome
CCCC[C@H](N[C@@H](Cc1ccccc1)C(=O)N1CCC(OCOC)CC1)C(=O)N[C@@H](CC1CCCCC1)[C@@H](O)C[C@H](C(=O)NCCCN1CCOCC1)C(C)C showed a Rate (nM min-1 (nM of cytochrome P450)-1) of 4.14.

Test system: not listed separately
Assay: Average peak plasma concentration of compound after 10 mg/kg intraduodenal administration to rat
Details: in vivo
Compound CCCC[C@H](N[C@@H](Cc1ccccc1)C(=O)N1CCC(OCOC)CC1)C(=O)N[C@@H](CC1CCCCC1)[C@@H](O)C[C@H](C(=O)NCCCN1CCOCC1)C(C)C has a Cmax of 190 ng/mL.

Same assay, conditions: plasma
Compound CCCC[C@H](N[C@@H](Cc1ccccc1)C(=O)N1CCC(OCOC)CC1)C(=O)N[C@@H](CC1CCCCC1)[C@@H](O)C[C@H](C(=O)NCC(C)(C)NCCO)C(C)C has a Cmax of 80 ng/mL.

Target: T2, Renin (Homo sapiens, UniProt P00797)
T2 sequence (P00797 whole entry): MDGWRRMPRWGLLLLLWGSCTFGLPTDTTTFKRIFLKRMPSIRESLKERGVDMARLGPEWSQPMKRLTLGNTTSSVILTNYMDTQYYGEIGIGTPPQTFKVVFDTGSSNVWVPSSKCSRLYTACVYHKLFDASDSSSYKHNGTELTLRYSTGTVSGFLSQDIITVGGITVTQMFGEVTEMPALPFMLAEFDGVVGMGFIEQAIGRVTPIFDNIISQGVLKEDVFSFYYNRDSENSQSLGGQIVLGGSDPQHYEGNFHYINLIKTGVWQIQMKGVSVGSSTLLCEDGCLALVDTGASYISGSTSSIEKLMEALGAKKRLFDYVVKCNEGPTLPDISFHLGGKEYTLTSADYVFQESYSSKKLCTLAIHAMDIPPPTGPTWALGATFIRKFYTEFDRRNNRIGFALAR
Assay: Tested in vitro for its ability to inhibit the human plasma renin at pH of 7.4
Type: cell-free
Details: not given
Work on CCCC[C@H](O[C@@H](Cc1ccccc1)C(=O)N1CCC(OCOC)CC1)C(=O)N[C@@H](CC1CCCCC1)[C@@H](O)C[C@H](C(=O)NCCCNC(C)=O)C(C)C yielded an IC50 of 2.4 nM.

Target: T2, Renin
Assay: Tested in vitro for its ability to inhibit the human plasma renin
Type: cell-free
Details: not given
How it was run: as §1
In the case of CCCC[C@H](N[C@@H](Cc1ccccc1)C(=O)N1CCC(OCOC)CC1)C(=O)N[C@@H](CC1CCCCC1)[C@@H](O)C[C@H](C(=O)NCC(C)(C)NCCO)C(C)C, the IC50 is reported as 6.3 nM.
Compound CCCC[C@H](N[C@@H](Cc1ccccc1)C(=O)N1CCC(OCOC)CC1)C(=O)N[C@@H](CC1CCCCC1)[C@@H](O)C[C@H](C(=O)NCCc1ccccn1)C(C)C has an IC50 of 9.4 nM.

Target: Renin (Mustela putorius furo)
Assay: Tested in vitro for its ability to inhibit the ferret plasma renin
Details: not given
CCCC[C@H](N[C@@H](Cc1ccccc1)C(=O)N1CCC(OCOC)CC1)C(=O)N[C@@H](CC1CCCCC1)[C@@H](O)C[C@H](C(=O)NCCc1ccccn1)C(C)C gave an IC50 of 510 nM.
With CCCC[C@H](N[C@@H](Cc1ccccc1)C(=O)N1CCC(OCOC)CC1)C(=O)N[C@@H](CC1CCCCC1)[C@@H](O)C[C@H](C(=O)NCCCn1ccnc1)C(C)C the IC50 was 330 nM.

Test system: not listed separately
Assay: Average area under curve for the compound at 1 mg/kg dose after intravenous administration to rat
Details: in vivo
In the case of CCCC[C@H](N[C@@H](Cc1ccccc1)C(=O)N1CCC(OCOC)CC1)C(=O)N[C@@H](CC1CCCCC1)[C@@H](O)C[C@H](C(=O)NCC(C)(C)NCCO)C(C)C, the AUC is reported as 477 ng·h/mL.
CCCC[C@H](N[C@@H](Cc1ccccc1)C(=O)N1CCC(OCOC)CC1)C(=O)N[C@@H](CC1CCCCC1)[C@@H](O)C[C@H](C(=O)NCCCN1CCOCC1)C(C)C gave an AUC of 66.7 ng·h/mL.

Test system: not listed separately
Assay: Average area under curve at 1 mg/kg intravenous administration to salt depleted dog
Details: in vivo
CCCC[C@H](N[C@@H](Cc1ccccc1)C(=O)N1CCC(OCOC)CC1)C(=O)N[C@@H](CC1CCCCC1)[C@@H](O)C[C@H](C(=O)NCCCN1CCOCC1)C(C)C showed an AUC of 693 ng·h/mL.

Test system: not listed separately
Assay: Oral bioavailability in rat
Details: in vivo, intraduodenal, 10 mg/kg
Work on CCCC[C@H](N[C@@H](Cc1ccccc1)C(=O)N1CCC(OCOC)CC1)C(=O)N[C@@H](CC1CCCCC1)[C@@H](O)C[C@H](C(=O)NCC(C)(C)NCCO)C(C)C yielded a bioavailability of 1%.
CCCC[C@H](N[C@@H](Cc1ccccc1)C(=O)N1CCC(OCOC)CC1)C(=O)N[C@@H](CC1CCCCC1)[C@@H](O)C[C@H](C(=O)NCCCN1CCOCC1)C(C)C showed a bioavailability of 36.3%.

Target: Renin (Canis familiaris)
Assay: Tested in vitro for its ability to inhibit the dog plasma renin
Details: not given
For CCCC[C@H](N[C@@H](Cc1ccccc1)C(=O)N1CCC(OCOC)CC1)C(=O)N[C@@H](CC1CCCCC1)[C@@H](O)C[C@H](C(=O)NCCc1ccccn1)C(C)C, the IC50 was 33 nM.
With CCCC[C@H](N[C@@H](Cc1ccccc1)C(=O)N1CCC(OCOC)CC1)C(=O)N[C@@H](CC1CCCCC1)[C@@H](O)C[C@H](C(=O)NCCCn1ccnc1)C(C)C the IC50 was 24 nM.

Test system: not listed separately
Assay: Average area under curve at 10 mg/kg intraduodenal administration to salt depleted dog
Details: in vivo
In the case of CCCC[C@H](N[C@@H](Cc1ccccc1)C(=O)N1CCC(OCOC)CC1)C(=O)N[C@@H](CC1CCCCC1)[C@@H](O)C[C@H](C(=O)NCCCN1CCOCC1)C(C)C, the AUC is reported as 4000 ng·h/mL.

Test system: not listed separately
Assay: Average peak plasma concentration of compound after 1 mg/kg intravenous administration in salt depleted dog
Details: in vivo
Compound CCCC[C@H](N[C@@H](Cc1ccccc1)C(=O)N1CCC(OCOC)CC1)C(=O)N[C@@H](CC1CCCCC1)[C@@H](O)C[C@H](C(=O)NCCCN1CCOCC1)C(C)C has a Cmax of 4700 ng/mL.

Test system: not listed separately
Assay: Partition coefficient (logD7.4)
Details: octanol/water, pH 7.4
CCCC[C@H](O[C@@H](Cc1ccccc1)C(=O)N1CCC(OCOC)CC1)C(=O)N[C@@H](CC1CCCCC1)[C@@H](O)C[C@H](C(=O)NCCCNC(C)=O)C(C)C gave a logD of 4.3.

Test system: not listed separately
Assay: Average peak plasma concentration of compound at 10 mg/kg intraduodenal administration in salt depleted dog
Details: in vivo
With CCCC[C@H](N[C@@H](Cc1ccccc1)C(=O)N1CCC(OCOC)CC1)C(=O)N[C@@H](CC1CCCCC1)[C@@H](O)C[C@H](C(=O)NCCCN1CCOCC1)C(C)C the Cmax was 1260 ng/mL.

Test system: not listed separately
Assay: Average area under curve for the compound at 10 mg/kg dose after intraduodenal administration to rat
Details: in vivo
Work on CCCC[C@H](N[C@@H](Cc1ccccc1)C(=O)N1CCC(OCOC)CC1)C(=O)N[C@@H](CC1CCCCC1)[C@@H](O)C[C@H](C(=O)NCC(C)(C)NCCO)C(C)C yielded an AUC of 66.3 ng·h/mL.
Compound CCCC[C@H](N[C@@H](Cc1ccccc1)C(=O)N1CCC(OCOC)CC1)C(=O)N[C@@H](CC1CCCCC1)[C@@H](O)C[C@H](C(=O)NCCCN1CCOCC1)C(C)C has an AUC of 235 ng·h/mL.

Test system: not listed separately
Assay: Average area under curve for compound at 1 mg/kg dose intravenous administration to Ferret
Details: in vivo
In the case of CCCC[C@H](N[C@@H](Cc1ccccc1)C(=O)N1CCC(OCOC)CC1)C(=O)N[C@@H](CC1CCCCC1)[C@@H](O)C[C@H](C(=O)NCCCN1CCOCC1)C(C)C, the AUC is reported as 902 ng·h/mL.
